From ChEMBL document CHEMBL1138467, “Indomethacin amides as a novel molecular scaffold for targeting Trypanosoma cruzi sterol 14alpha-demethylase” (J Med Chem, 2009) come the findings set out here.

The target of experiment [1] is Sterol 14-alpha demethylase (Trypanosoma cruzi (strain CL Brener)) (UniProt Q7Z1V1). As to the kind of experiment: Inhibitory potency at Trypanosoma cruzi CYP51 assessed as molar ratio of drug to enzyme required to slow down the reaction twofold at 1 uM enzyme concentration. In short, it runs like this: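 Reconstituted with T. brucei CPR and DLPC (TCCYP51:CPR:DLPC 1:2:50). Final mix: 1 μM TCCYP51, 50 μM [3H]-MDL in MOPS pH 7.4 with KCl, MgCl2, glycerol and an isocitrate/isocitrate dehydrogenase system. Inhibitors 1–100 μM, 5 min preincubation at 37°C, started with NADPH. Sterols by reverse-phase radio-HPLC. I/E2 is the inhibitor/enzyme molar ratio halving the initial rate.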
Chain of Sterol 14-alpha demethylase (Trypanosoma cruzi (strain CL Brener)) (Q7Z1V1 whole entry, looked up): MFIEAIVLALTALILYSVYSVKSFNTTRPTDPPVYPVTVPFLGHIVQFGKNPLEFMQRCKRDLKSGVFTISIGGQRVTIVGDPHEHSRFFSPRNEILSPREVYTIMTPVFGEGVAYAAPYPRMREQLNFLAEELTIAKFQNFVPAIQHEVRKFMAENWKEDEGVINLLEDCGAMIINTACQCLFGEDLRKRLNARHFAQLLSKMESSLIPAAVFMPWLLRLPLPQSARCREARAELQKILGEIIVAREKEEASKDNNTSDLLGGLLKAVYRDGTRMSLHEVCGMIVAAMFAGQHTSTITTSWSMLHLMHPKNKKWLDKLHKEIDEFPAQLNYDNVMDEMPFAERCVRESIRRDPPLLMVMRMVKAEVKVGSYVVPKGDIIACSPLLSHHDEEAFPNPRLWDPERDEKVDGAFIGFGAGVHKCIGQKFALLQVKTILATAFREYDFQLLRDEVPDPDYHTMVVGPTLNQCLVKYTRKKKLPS

Experiment [2] has as its target Sterol 14-alpha demethylase (Trypanosoma cruzi (strain CL Brener), UniProt Q7Z1V1). As to the kind of experiment: Binding affinity to Trypanosoma cruzi CYP51 expressed in Escherichia coli by spectral titration.
The target in experiment [3] is T1, Prostaglandin G/H synthase 2 (Mus musculus) (UniProt Q05769).
T1 sequence (whole entry): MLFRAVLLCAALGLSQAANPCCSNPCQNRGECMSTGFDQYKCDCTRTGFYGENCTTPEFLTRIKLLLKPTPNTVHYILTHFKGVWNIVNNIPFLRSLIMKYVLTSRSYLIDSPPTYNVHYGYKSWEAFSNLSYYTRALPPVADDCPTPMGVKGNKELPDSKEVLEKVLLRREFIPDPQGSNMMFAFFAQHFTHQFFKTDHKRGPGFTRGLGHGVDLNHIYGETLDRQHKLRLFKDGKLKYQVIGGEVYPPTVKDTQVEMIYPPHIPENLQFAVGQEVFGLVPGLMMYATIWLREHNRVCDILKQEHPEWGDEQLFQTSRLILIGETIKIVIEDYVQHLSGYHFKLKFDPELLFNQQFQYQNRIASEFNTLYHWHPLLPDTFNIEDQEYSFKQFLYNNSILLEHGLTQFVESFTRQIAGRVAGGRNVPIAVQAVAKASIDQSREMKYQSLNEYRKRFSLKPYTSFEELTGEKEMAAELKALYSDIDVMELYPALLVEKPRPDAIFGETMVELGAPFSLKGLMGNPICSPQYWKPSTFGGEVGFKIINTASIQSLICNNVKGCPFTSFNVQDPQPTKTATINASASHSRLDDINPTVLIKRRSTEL
The experiment is described as follows: Inhibitory potency at mouse COX2 assessed as molar ratio of drug to enzyme required to slow down the reaction twofold at 0.1 uM enzyme concentration. In outline: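 Mouse cyclooxygenase-2 at 100 nM final concentration. Potency is expressed as the inhibitor/enzyme molar ratio giving a two-fold decrease in the initial rate of catalysis (I/E2).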

The subject of experiment [4] is Trypanosoma cruzi. As to the kind of experiment: Antitrypanosomal activity against Trypanosoma cruzi trypomastigotes in cardiomyocytes at 10 uM after 72 hrs. It counts as functional, organism-based. In short, it runs like this:
(§1)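 Trypomastigotes (10^6) were pre-exposed for 30 min to inhibitor in DMSO (1–50 μM) or DMSO control. They then infected rat cardiomyocyte monolayers in triplicate at 10 parasites/cell for 2 h. Unbound parasites were removed and cells were grown in DMEM/10% FBS for 72 h. Parasites per 200 cells and % infection were counted on Giemsa-stained monolayers. Results are mean ± SD, with Student t test.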

Experiment [5] relates to Trypanosoma cruzi. As to the kind of experiment: Antitrypanosomal activity against Trypanosoma cruzi trypomastigote in cardiomyocytes assessed as decrease in intracellular parasites at 20 uM after 72 hrs. The experiment is classed as functional, organism-based. In short, it runs like this:
as §1

In experiment [6] the test system is Trypanosoma cruzi. The experiment is described as follows: Antitrypanosomal activity against Trypanosoma cruzi amastigotes in cardiomyocytes. It counts as functional. In short, it runs like this: as §1
The test system of experiment [7] is Trypanosoma cruzi. The experiment is described as follows: Antitrypanosomal activity against Trypanosoma cruzi trypomastigotes in cardiomyocytes. It counts as functional, organism-based. In short, it runs like this:
as §1

Experiment [8] deals with Trypanosoma cruzi. The experiment is described as follows: Antitrypanosomal activity against Trypanosoma cruzi epimastigotes assessed as blocking of cellular sterol composition at 50 uM after 24 hrs.

Structures are written as SMILES. Activity calls are given as the source filed them. The calls are words filed in the database; no cut-off is given here. Bounds are passed on as bounds.

Chain of Sterol 14-alpha demethylase (Q7Z1V1 whole entry): as the sequence (Q7Z1V1 whole entry, looked up) above

Take `COc1ccc2c(c1)c(CC(=O)Nc1cccnc1)c(C)n2C(=O)c1ccc(Cl)cc1`: the Ratio in experiment [1] came out at 9.1; in experiment [3], 2.1. The equilibrium dissociation constant (Kd) (commonly the equilibrium constant for the complex coming apart) in experiment [2] was 290 nM.
Take `COc1ccc2c(c1)c(CC(=O)NCC(C)c1ccccc1)c(C)n2C(=O)c1ccc(Cl)cc1` (stereo unspecified): the outcome in experiment [4] and in experiment [5] was Active. Besides, the Ratio is < 1 in experiment [1] and > 40 in experiment [3]. This compound also showed a Kd in experiment [2] of 150 nM.
For `COc1ccc2c(c1)c(CC(=O)NCCc1cccnc1)c(C)n2C(=O)c1ccc(Cl)cc1`, in experiment [1], the Ratio was 6.3. In experiment [6] (read-out: ED50 (the source's name)), the EC50 was < 1000 nM. In experiment [2], this compound yielded a Kd of 2310 nM. In experiment [7], the Activity result is “Dose-dependent effect”. The outcome in experiment [8] was Active.
For the compound `COc1ccc2c(c1)c(CC(=O)Nc1ncccn1)c(C)n2C(=O)c1ccc(Cl)cc1`, the Ratio is 15 in experiment [1] and 3.6 in experiment [3].
Regarding `O=C(Nc1ccncc1)C1c2ccccc2Oc2ccccc21`, the Ratio in experiment [1] is 14. Further, in experiment [2], the affinity, expressed as Kd, was 750 nM.
With `COc1ccc2c(c1)c(CC(=O)Nc1ccccn1)c(C)n2C(=O)c1ccc(Cl)cc1`, the Ratio worked out at 11 in experiment [1] and 2.1 in experiment [3]. This compound also gave a Kd in experiment [2] of 3300 nM.
For `COc1ccc2c(c1)c(CC(=O)NCc1ccncc1)c(C)n2C(=O)c1ccc(Cl)cc1`, the Ratio in experiment [1] and in experiment [3] was 10 in each case. In experiment [2], the affinity, expressed as Kd, was 540 nM.
Take `COc1ccc2c(c1)c(CC(=O)NC(C)c1ccncc1)c(C)n2C(=O)c1ccc(Cl)cc1` (stereo unspecified): the results for the Ratio in experiment [1] and in experiment [3] were 8.5 and 1.7, respectively. In experiment [2], this compound returned a Kd of 370 nM.
Take `COc1ccc2c(c1)c(CC(=O)NCCc1cccc(Cl)c1)c(C)n2C(=O)c1ccc(Cl)cc1`: the outcome in experiment [4] and in experiment [5] was Active. Also, the Ratio in experiment [1] and in experiment [3] was < 1 in each case. Moreover, binding in experiment [2] was characterised by a dissociation constant (Kd) of 360 nM.
On to `CCC(C(=O)Nc1ccncc1)c1ccccc1` (stereo unspecified), for which the Ratio in experiment [1] stood at 10. In experiment [2], the Kd was found to be 440 nM.
Turning to `COc1ccc2c(c1)c(CC(=O)NCc1ccccn1)c(C)n2C(=O)c1ccc(Cl)cc1`, the Ratio in experiment [1] is 13; in experiment [3], > 10. Also, the Activity result in experiment [6] and in experiment [7] was “Dose-dependent effect” throughout. For the same compound, binding in experiment [2] was characterised by a dissociation constant (Kd) of 7600 nM.
`COc1ccc2c(c1)c(CC(=O)NCc1ccc(Cl)nc1)c(C)n2C(=O)c1ccc(Cl)cc1`: the values for the Ratio in experiment [1] and in experiment [3] were 4.2 and < 1, respectively. Also, the Activity entry in experiment [6] and in experiment [7] was “Dose-dependent effect” each time.
With `CC1CCC(C(=O)NC(Cc2c[nH]c3ccccc23)C(=O)Nc2ccncc2)CC1` (stereo unspecified), the Activity entry in experiment [6] and in experiment [7] was “Dose-dependent effect” each time.
Turning to `COc1ccc2c(c1)c(CC(=O)NCc1ccc(C(F)(F)F)nc1)c(C)n2C(=O)c1ccc(Cl)cc1`, the Ratio in experiment [1] is 7.7; in experiment [3], < 1.
